Laboratory results taken from ChEMBL document CHEMBL1151832, “Structure elucidation at the nanomole scale. 1. Trisoxazole macrolides and thiazole-containing cyclic peptides from the nudibranch Hexabranchus sanguineus” (2009).
In brackets after ≈: the same amount, converted by molar mass. Activity calls are given as the source filed them. The calls are words filed in the database; no cut-off is given here.

Columns and labels:
[1] = system: Candida albicans; assay: Antifungal activity against Candida albicans ATCC 14503 by broth microdilution method; type: functional
How it was run: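 C. albicans reference strain grown on Sabouraud dextrose agar at 30 °C for 24 h. NCCLS broth microdilution: 2-fold serial dilutions from DMSO stocks in RPMI-1640 buffered to pH 7.0 with 0.165 M MOPS. Final concentrations 0.062–64 µg/mL; amphotericin B control 0.0078–8 µg/mL. Tested in replicate; growth read as OD 600 nm; MIC = lowest concentration giving ≥90% growth inhibition.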

[2] = system: Nakaseomyces glabratus; assay: Antifungal activity against Candida glabrata clinical isolate by broth microdilution method; type: functional
How it was run: (§1)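 Isolates were maintained on Sabouraud dextrose agar at 30 °C, for 24 h (Candida) or 48 h (C. neoformans). Testing followed the NCCLS broth microdilution method, using 2-fold serial dilutions from DMSO stocks in RPMI-1640 buffered to pH 7.0 with 0.165 M MOPS. Final concentrations were 0.062–64 µg/mL, with amphotericin B as positive control. Replicates were run, and growth was read by OD600. MIC was the lowest concentration giving ≥90% inhibition.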

[3] = system: Cryptococcus neoformans; assay: Antifungal activity against Cryptococcus neoformans var. grubii clinical isolate by broth microdilution method; type: functional
How it was run: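 Clinical isolate maintained on Sabouraud dextrose agar, 30 °C, 48 h. Susceptibility by NCCLS broth microdilution in RPMI-1640 with 0.165 M MOPS (pH 7.0), using 2-fold dilutions from DMSO stocks spanning 0.062–64 µg/mL final (amphotericin B control 0.0078–8 µg/mL). Replicate wells per run; OD 600 nm read-out; MIC endpoint is the lowest concentration with complete (≥90%) inhibition.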

[4] = system: Candida albicans; assay: Antifungal activity against fluconazole-resistant Candida albicans isolate UCDFR1 by broth microdilution method; type: functional, organism-based; how it was run: as §1
[5] = system: Pichia kudriavzevii; assay: Antifungal activity against fluconazole-resistant Candida krusei clinical isolate by broth microdilution method; type: functional, organism-based; how it was run: as §1
[6] = system: Cryptococcus gattii; assay: Antifungal activity against Cryptococcus neoformans var. gattii clinical isolate by broth microdilution method; type: functional, organism-based; settings: Cryptococcus bacillisporus; how it was run: as §1
[7] = system: Candida albicans; assay: Antifungal activity against fluconazole-resistant Candida albicans isolate 96-489 by broth microdilution method

Row | Structure (SMILES) | MIC [1] [µg/mL] | MIC [2] [µg/mL] | MIC [3] [µg/mL] | MIC [4] | MIC [5] | MIC [6] | MIC [7]
1 | CO[C@H]([C@H](C)/C=C/N(C)C=O)[C@@H](C)C(=O)CC[C@H](C)[C@H](C[C@@H]1OC(=O)C[C@@H](O)CCC[C@H](O)[C@H](C)[C@H](OC)c2coc(n2)-c2coc(n2)-c2coc(n2)/C=C/CC[C@H]1C)OC | 0.25 (≈ 0.292 µM) | 0.125 (≈ 0.146 µM) | 0.5 (≈ 0.585 µM) | – | – | – | –
2 | CO[C@H]([C@H](C)/C=C/N(C)C=O)[C@@H](C)C(=O)CC[C@H](C)[C@H](C[C@@H]1OC(=O)C[C@@H](OC(N)=O)C[C@H](C)C[C@H](O)[C@H](C)[C@@H](O)c2coc(n2)-c2coc(n2)-c2coc(n2)/C=C/C[C@H](O)[C@H]1C)OC [9-O-DESMETHYL KABIRAMIDE B] | 2 (≈ 2.19 µM) | 1 (≈ 1.09 µM) | 2 (≈ 2.19 µM) | inactive | inactive | inactive | inactive
3 | C[C@@H]1[C@H](O)[C@@H](C)/C=C/C=C/C=C/C=C/C=C/C=C/C=C/[C@H](O[C@@H]2O[C@H](C)[C@@H](O)[C@H](N)[C@@H]2O)C[C@@H]2O[C@](O)(C[C@@H](O)C[C@@H](O)[C@H](O)CC[C@@H](O)C[C@@H](O)CC(=O)O[C@H]1C)C[C@H](O)[C@H]2C(=O)O [AMPHOTERICIN B] | 0.016 (≈ 0.0173 µM) | 0.25 (≈ 0.271 µM) | 0.016 (≈ 0.0173 µM) | – | – | – | –
4 | CO[C@H]([C@H](C)/C=C/N(C)C=O)[C@@H](C)C(=O)CC[C@H](C)[C@H](C[C@@H]1OC(=O)C[C@@H](OC(N)=O)C[C@H](C)C[C@H](O)[C@H](C)[C@@H](OC)c2coc(n2)-c2coc(n2)-c2coc(n2)/C=C/C[C@H](O)[C@H]1C)OC [KABIRAMIDE B] | 0.5 (≈ 0.539 µM) | 0.5 (≈ 0.539 µM) | 1 (≈ 1.08 µM) | – | – | – | –
5 | CO[C@H]([C@H](C)/C=C/N(C)C=O)[C@@H](C)C(=O)CC[C@H](C)[C@H](C[C@@H]1OC(=O)C[C@@H](OC(N)=O)C[C@H](C)C[C@H](O)[C@H](C)[C@@H](OC)c2coc(n2)-c2coc(n2)-c2coc(n2)/C=C/C[C@H](OC)[C@H]1C)OC [KABIRAMIDE C] | 0.016 (≈ 0.017 µM) | 0.25 (≈ 0.265 µM) | 0.125 (≈ 0.133 µM) | Active | Active | Active | Active
